Drawing on PubChem BioAssay AID588621 (Sanford-Burnham Center for Chemical Genomics, 2011), this text covers inhibition for 98 compounds.

Screen size: about 360,000 compounds; about 890 (0.25%) were called active. The sample as a whole holds a higher share of actives than the screen did. A number with no mark means an inactive call.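 Rule for the calls: active = inhibition at 20 µM, scaled per plate between control wells, above about 37% (limit read from the data); inactive = the rest.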

Sequence of Tyrosine-protein phosphatase non-receptor type 5 (Homo sapiens) (P54829 whole entry, looked up): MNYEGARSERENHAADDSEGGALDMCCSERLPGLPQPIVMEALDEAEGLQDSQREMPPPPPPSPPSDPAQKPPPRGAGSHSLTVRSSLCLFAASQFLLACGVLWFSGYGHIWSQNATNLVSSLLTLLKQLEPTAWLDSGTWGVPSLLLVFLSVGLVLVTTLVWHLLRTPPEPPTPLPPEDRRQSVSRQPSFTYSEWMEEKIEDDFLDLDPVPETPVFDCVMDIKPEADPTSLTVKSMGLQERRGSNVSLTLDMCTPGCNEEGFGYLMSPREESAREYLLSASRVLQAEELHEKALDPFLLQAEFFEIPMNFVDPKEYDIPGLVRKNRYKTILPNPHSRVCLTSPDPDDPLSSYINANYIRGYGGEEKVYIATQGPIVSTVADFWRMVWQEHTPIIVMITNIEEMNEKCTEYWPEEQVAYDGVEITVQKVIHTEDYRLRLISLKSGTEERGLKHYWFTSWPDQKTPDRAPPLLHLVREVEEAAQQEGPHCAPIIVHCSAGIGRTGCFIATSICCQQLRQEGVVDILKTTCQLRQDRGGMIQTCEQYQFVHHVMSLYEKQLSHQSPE

The experiment concerns the target Tyrosine-protein phosphatase non-receptor type 5 (Homo sapiens) (UniProt P54829). Kind of experiment: STEP phosphatase inhibitors, primary screen, biochemical, fluorescence intensity, uHTS (AID 588621).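 Note: 0% = DMSO with enzyme and substrate and 100% = substrate only without enzyme.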 The conditions noted are these: recombinant STEP, OMFP fluorogenic substrate, at 20 µM, active compounds read high. The procedure, abridged: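 material = STEP tyrosine phosphatase | reagent = fluorogenic phosphatase substrate OMFP at 25 µM final | doses = single compound dose of 20 µM, 1% DMSO final | schedule = 20 min reaction, room temperature, in the dark | measured by = fluorescence, 480/540 nm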
As for `O=C(CCc1ccccc1)Nc1ccc(NC(=O)C2CC2)nc1`, the inhibition – broadly, the relative decrease from the control value, in per cent – is -2.6%.

On to `CC1C(=O)NC(=O)C1c1ccccc1` (stereo not drawn), for which the inhibition was -2%.

Take `CCCn1c(C2CCCN2c2nc(-c3ccc(C)cc3)cs2)nc2cc(Cl)c(N3CCCCC3)cc21` (stereo not drawn): the inhibition was 3.4%.

Regarding `CCCCNC(=O)c1c[nH]c2ccc(S(=O)(=O)Nc3ccc(OCC)cc3)cc2c1=O`, the inhibition was 4.4%.

For `CC(=O)c1ccc(NC(=O)CSC(=S)N2CCCC2)cc1`, the inhibition was 0.8%.

Consider `C[C@H]1CN([C@@H](C)CO)C(=O)Cc2cc(NS(C)(=O)=O)ccc2O[C@@H]1CN(C)CC1CC1`, for which the inhibition is 1.2%.

Regarding `COc1ccc(CCNc2cc(C)nc3c(-c4ccc(Cl)cc4)c(C)nn23)cc1OC`, the inhibition is -0.7%.

As for `COc1ccc(/C=N/Nc2ccccc2C(=O)O)cc1`, the inhibition is 42.5% (active).

Regarding `COc1cccc(/C=N/NC(=O)c2[nH]nc3c2CCc2ccccc2-3)c1O`, the inhibition is 80% (active).

As for `Cc1cc(-c2nnc(SCC(=O)Nc3ccc(F)cc3)n2N)n[nH]1`, the inhibition was -1.1%.

On to `Cc1ccc(-n2c(SCC(=O)NCc3ccc4c(c3)OCO4)nnc2-c2cccnc2)c(C)c1`, for which the inhibition was -2.7%.

For `CN(C)Cc1c(O)ccc2c(=O)c(-c3ccccc3Cl)coc12`, the inhibition was 0.4%.

As to `O=C(CSc1nnc(COc2ccc(Cl)cc2)n1Cc1ccco1)N1CCNC1=O`, the inhibition was -4.2%.

Take `Cc1ccc(S(=O)(=O)N2CCN(C(=O)CCC(=O)NC3CCCc4ccccc43)CC2)cc1` (stereo not drawn): the inhibition is -4.5%.

As to `CNc1[nH]ncc1[N+](=O)[O-]`, the inhibition is -1.1%.

Turning to `O=C(COC(=O)Cc1ccc(Br)cc1)Nc1c(F)c(F)c(F)c(F)c1F`, the inhibition is -0.2%.

As to `C/C(=N\OC(=O)c1ccccc1)c1c(C)nc2cc(C)ccn12`, the inhibition is -1.4%.

For `CCc1cc(-c2nnn(CCC3COCCO3)c2CC)ccc1-c1cn(Cc2ccc3ccccc3c2)nn1` (stereo not drawn), the inhibition is 2.9%.

As to `N#Cc1c(-c2ccccc2)nc(SCc2cccc(C(F)(F)F)c2)[nH]c1=O`, the inhibition was 2.7%.

Regarding `CCOC(=O)c1c(-n2cnnn2)sc(C)c1C`, the inhibition is 0.1%.

Take `Cc1ccc(-n2c(C)nnc2SCC(=O)NC2CC2)cc1`: the inhibition was 0.1%.

Regarding `O=C(NCc1ccccc1)C(c1cccnc1)N(C(=O)c1csnn1)c1ccc(F)cc1` (stereo not drawn), the inhibition was 2.3%.

`COc1cccc(NC(=O)CN(C)C(=O)CSC(=S)N2CCCC2)c1`: the inhibition is -1.5%.

As for `S=C(NCCCc1ccccc1)Nc1ccc(Br)cc1`, the inhibition is 1.3%.

With `COc1ccc(/C=N/NC(=O)C(C)N(c2ccc(OC)cc2)S(C)(=O)=O)cc1` (stereo not drawn), the inhibition was 2.2%.

As to `Cc1ccc(SCC2=NNC(=O)C2)cc1`, the inhibition was 0.5%.

For the compound `O=C(Nc1cccnc1)c1ccc(Cl)cc1[N+](=O)[O-]`, the inhibition was 0.9%.

With `C/C(=N\Nc1ccc(S(N)(=O)=O)cc1[N+](=O)[O-])c1cccs1`, the inhibition is 97.5% (active).

For the compound `C=CCn1c(=S)[nH]c2scc(-c3ccco3)c2c1=O`, the inhibition was 13.1%.

For `CC(C)(C)OC(=O)NCCCCCC(=O)N/N=C/c1coc2ccccc2c1=O`, the inhibition was -1.9%.

Regarding `COCCN(C(=S)Nc1ccccc1OC)C1CCN(C(C)C)CC1`, the inhibition is 44.6% (active).

For the compound `COCCNC(=O)Nc1ccc2nc(-c3ccco3)c(-c3ccco3)nc2c1`, the inhibition is 60.1% (active).

As to `O=C(/C=C/Nc1ccc(S(=O)(=O)Nc2cnc3ccccc3n2)cc1)c1cccnc1`, the inhibition is 5.4%.

On to `CCCCC[C@@H]1C=C(C(=O)O)[C@H](c2ccc(C#N)cc2)N1S(=O)(=O)c1ccc(C)cc1`, for which the inhibition was -1.7%.

With `Cc1cc2nc(C)n(CCCNC(=O)Nc3ccccc3)c2cc1C`, the inhibition is -3.8%.

As for `Cc1noc(C)c1CCC(=O)N1CCCC(CO)(Cc2ccccc2)C1` (stereo not drawn), the inhibition is -1.7%.

As for `CCc1ccc(C(=O)CSc2nnc(C)c(=O)[nH]2)cc1`, the inhibition was -1%.

Regarding `COc1cc(/C=C/C(=O)OCC(=O)N2CCOCC2)ccc1OCC#N`, the inhibition was 1.1%.

With `CCOC(=O)C/C(C)=N\Nc1ccc([N+](=O)[O-])cc1[N+](=O)[O-]`, the inhibition was 2.8%.

In the case of `Cc1c(CCC(=O)O)c(=O)oc2c(C)c(OCc3ccccc3Cl)ccc12`, the inhibition is 98.9% (active).

Take `COc1ccc(/C=N/NC(=O)Cn2cc(C(F)(F)F)ccc2=O)cc1`: the inhibition is -2.6%.

For `Cc1ccc(C(C)(C)C)c(OCCCCN2CCCC2)c1`, the inhibition was -0.8%.

Turning to `Cc1ccc(-n2c(C)cc(/C=C(\C#N)C(=O)NCC3CCCO3)c2C)cc1` (stereo not drawn), the inhibition was 0.4%.

For `CCN(C(=O)COc1ccc(C(=O)c2ccccc2)cc1)c1ccccc1`, the inhibition was -1.7%.

In the case of `CCc1ccccc1N(CC(=O)NCCSCc1ccco1)S(C)(=O)=O`, the inhibition is -1.4%.

In the case of `O=C(N/N=C/c1coc2ccccc2c1=O)c1cc2ccccc2o1`, the inhibition was 43.4% (active).

For the compound `CC(=NNC(=S)N1CCCCCC1)c1ccccn1`, the inhibition was 54.5% (active).

Turning to `O=C(c1cc2ccccc2s1)N1CCN(c2ccccn2)CC1`, the inhibition is -0.1%.

In the case of `O=C(NCc1ccco1)C1CCCN(S(=O)(=O)c2cnc[nH]2)C1` (stereo not drawn), the inhibition was -0.7%.

`CCN1CCc2nc(NC(=O)c3cc(F)c(F)cc3Cl)sc2C1`: the inhibition was -1.5%.

On to `CCOC(=O)C1=C(O)/C(=C/c2ccc(OCC(=O)Nc3ccc(C)cc3)cc2)N=C1C`, for which the inhibition was 14.9%.

In the case of `O=C1c2ccccc2C(=O)N1CCC(O)C[N+](=O)[O-]` (stereo not drawn), the inhibition is 3.3%.

For the compound `Cc1nnsc1C(=O)NCc1c(F)cccc1Cl`, the inhibition is -0.5%.

Turning to `CCNC(=S)N1CCN(c2ncccn2)CC1`, the inhibition is -5.9%.

On to `CCOC(=O)C1CCN(c2c(Nc3cc(C)cc(C)c3)c(=O)c2=O)CC1`, for which the inhibition is -2.8%.

As to `O=C(c1c(F)cccc1Cl)N1CCN(c2ccccn2)CC1`, the inhibition is -1.8%.

With `Cc1[nH]c2ccccc2c1C(=O)C(=O)NCc1nnnn1-c1cccc(F)c1`, the inhibition is 0.6%.

As to `O=C(CCN1C(=O)c2ccncc2C1=O)Nc1cc(F)ccc1F`, the inhibition is -2.7%.

In the case of `Cc1cccc(OCC(=O)NCCNC(=O)c2cccnc2)c1`, the inhibition was 0.6%.

In the case of `Cc1cc(F)ccc1S(=O)(=O)Nc1ccc(C(=O)N(C)Cc2ccco2)cc1`, the inhibition is 2.5%.

Regarding `O=C(CS(=O)(=O)Cc1ccccc1)Nc1cccnc1`, the inhibition is -1.4%.

As for `O=C(COC(=O)COc1cccc(F)c1)NCC1CCCCC1`, the inhibition is -3.8%.

Turning to `COc1ccc(C2=NOC(Cn3nc(C(=O)NCc4ccc5c(c4)OCO5)cc3-c3ccccc3)C2)cc1` (stereo not drawn), the inhibition is 0.9%.

For the compound `COc1ccc(S(=O)(=O)NC(C)C(=O)NCc2ccncc2)cc1Cl` (stereo not drawn), the inhibition is -1.3%.

With `C/C=C/C(=O)Nc1ccc(N2CCN(c3ccc(C(F)(F)F)cn3)CC2)nc1`, the inhibition was 78.9% (active).

As for `COc1ccc(CCNC(=O)c2ccc(CS(=O)(=O)c3ccc(Br)cc3)o2)cc1OC`, the inhibition was -1.6%.

Take `Cc1cc(OC(=O)c2ccccc2)c([N+](=O)[O-])c(=O)[nH]1`: the inhibition is -3.5%.

In the case of `S=C(Nc1ccc2c(c1)OCO2)N1CCCC1`, the inhibition was -3.3%.

As to `Cc1ccc(NC(=O)COc2ccc(/C=N\NC(=O)c3cccnc3)cc2)cc1C`, the inhibition is 93% (active).

As to `CCCS(=O)(=O)N1CCN=C1SCc1cccc(F)c1`, the inhibition is 0.3%.

With `Cc1ccc(-n2c(N)c(C(=O)N3CCOCC3)sc2=S)c(C)c1`, the inhibition is 5.2%.

`Nc1nonc1-n1nnc(C(=O)N/N=C/C2CCCCC2)c1-c1ccccc1`: the inhibition was -0.5%.

As to `CCn1c(/C=N/NC(=O)c2ccc(OC)cc2)nc2ccccc21`, the inhibition is 2.2%.

Take `COCc1c(C(=O)N/N=C(\C)c2ccncc2)nnn1-c1nonc1N`: the inhibition was -0.3%.

On to `CN(C(=O)COC(=O)Cc1ccccc1[N+](=O)[O-])C1CCS(=O)(=O)C1` (stereo not drawn), for which the inhibition is -3.3%.

`Cc1ccc(OCC(=O)NCCCNC(=O)c2cccnc2)cc1C`: the inhibition is 2.8%.

For `CC1CCN(C(=O)CN(c2ccc(Oc3ccccc3)cc2)S(C)(=O)=O)CC1`, the inhibition is 2.5%.

As for `O=C(COC(=O)/C=C/c1ccc(Br)o1)Nc1cccc(S(=O)(=O)N2CCOCC2)c1`, the inhibition was 2.1%.

In the case of `CCc1ccc(NC(=O)CS(=O)CC(=O)NCCCc2ccccc2)cc1` (stereo not drawn), the inhibition was 41.6% (active).

Turning to `CC1=CC(C)(C)NC(=S)N1c1ccccc1`, the inhibition is -2.2%.

As to `CCc1cccc(C)c1N(C(=O)Cn1c(CO)nc2ccccc21)C(C)COC` (stereo not drawn), the inhibition is -4.3%.

Consider `Cc1csc2nc(COC(=O)c3cccc(N(C)C)c3)cc(=O)n12`, for which the inhibition is -2.7%.

With `Nc1ccccc1/C=N\N=C/c1ccccc1N`, the inhibition was -2.4%.

Turning to `O=C(NN=Cc1ccccc1O)NN=Cc1ccccc1O`, the inhibition is 59.1% (active).

For the compound `CN(C)c1ccc(CNC23CN4CN(CN(C4)C2)C3)cc1`, the inhibition was -4.8%.

With `COc1cccc(-c2cnc(C(O)c3ccccc3OC)[nH]2)c1` (stereo not drawn), the inhibition was -2.4%.

Regarding `CCOc1ccc(NC(=O)c2ccc(NC(=O)CN3C(=O)C(=O)N(CC(C)C)C3=O)cc2)cc1`, the inhibition is -3.1%.

`COc1ccc2[nH]c(=O)c(-c3noc(-c4ccc(F)cc4)n3)cc2c1`: the inhibition was 95.7% (active).

As for `N#Cc1ccccc1-n1c(N)c(C(=O)N2CCCC2)sc1=S`, the inhibition is 7.5%.

Consider `O=C(N/N=C/c1cccc(Br)c1)c1ccc(N2CCCC2=O)cc1`, for which the inhibition was 94.9% (active).

Turning to `Cc1c(NC(=O)C(=O)N/N=C/c2cccs2)c(=O)n(-c2ccccc2)n1C`, the inhibition was 3.9%.

Regarding `Cc1ccccc1CC1(CO)CCCN(Cc2ccc3c(c2)OCCO3)C1` (stereo not drawn), the inhibition was -4%.

On to `O=C(COc1ccccc1F)NNC(=O)c1ccc(N2CCCCC2)c([N+](=O)[O-])c1`, for which the inhibition was 0.7%.

Regarding `Nc1cc(=O)c2[nH]cnc2[nH]1`, the inhibition is -4.7%.

Turning to `CCCS(=O)(=O)N1CCCC(C(=O)NCc2ccco2)C1` (stereo not drawn), the inhibition is 53.8% (active).

Consider `Cc1ccn2c(-c3csc(Nc4ccc(C(=O)O)cc4)n3)c(C)nc2c1`, for which the inhibition is 41.9% (active).

As to `Cc1ccc2nc(-c3ccc(NC(=O)c4cccnc4)cc3)oc2c1`, the inhibition was 0.4%.

For the compound `Cc1cc(C)cc(C(=O)OCC(=O)NCCNC(=O)COC(=O)c2cc(C)cc(C)c2)c1`, the inhibition is 1%.
